# Published values from different studies.
# Protocols differ between the studies behind these lines.
# HDAC5: Histone deacetylase 5 (HDAC5, Homo sapiens, UniProt Q9UQL6)
# PRMT1: Protein arginine N-methyltransferase 1 (PRMT1, Homo sapiens, UniProt Q99873)
# CHEK1: Serine/threonine-protein kinase Chk1 (CHEK1, Homo sapiens, UniProt O14757)
# TLR8: Toll-like receptor 8 (TLR8, Homo sapiens, UniProt Q9NR97)
# SLC6A3: Sodium-dependent dopamine transporter (SLC6A3, Homo sapiens, UniProt Q01959)
# PTPN22: Tyrosine-protein phosphatase non-receptor type 22 (PTPN22, Homo sapiens, UniProt Q9Y2R2)
Structure (SMILES),target,test,setting,IC50
C/C(=N\O)c1ccc(-c2ccc(O)c(C)c2)c(Cl)c1O,"Solute carrier family 2, facilitated glucose transporter member 1 (SLC2A1, Homo sapiens, UniProt P11166)","transporter uptake, inhibitor, radiometric",,11100 nM
Nc1ccc(-c2ccncc2)cc1NC(=O)N1CCCC1,HDAC5,"enzyme activity, inhibitor",,> 33300 nM
N=C(NCCCSC[C@H]1O[C@@H](n2cnc3c(NCCCc4ccccc4)ncnc32)[C@H](O)[C@@H]1O)Nc1ccccc1,PRMT1,"enzyme activity, inhibitor, fluorescence",,355 nM
N=C(N)c1ccc(-c2ccc(-c3ccc(C(=N)N)nc3)o2)cc1,PRMT1,"enzyme activity, inhibitor",,9500 nM
COc1cc(NC(=O)CCCCCCC(=O)O)c(Cl)cc1NC(=O)Nc1cnc(C#N)cn1,CHEK1,"enzyme activity, inhibitor",,57.9 nM
Cc1cc(-c2ccnc3cc(Cl)ccc23)ccc1O,TLR8,"reporter gene, antagonist",,1 nM
COc1cc(N2CCN(C)CC2)ccc1Nc1ncc2c(n1)N(C)c1ccccc1C(=O)N2CC(F)(F)F,"Activated CDC42 kinase 1 (TNK2, Homo sapiens, UniProt Q07912)","cell-free assay, TR-FRET",,5000 nM
COc1cc(-c2ccc3c(c2)N(C)c2ccccc2NC3=O)ccc1[N+](=O)[O-],CHEK1,"enzyme activity, inhibitor",,1640 nM
Clc1ccc(C(c2ccccc2)c2nnnn2CCCCN2CCC(CCCc3ccccc3)CC2)cc1 (stereo not drawn),SLC6A3,"transporter uptake, inhibitor",,331 nM
COc1ccc(-c2ccccc2)cc1NS(=O)(=O)c1cc(Cl)cc(Cl)c1O,"ATP-citrate synthase (ACLY, Homo sapiens, UniProt P53396)","enzyme activity, inhibitor",,460 nM
Cc1ccc(NC(=O)c2ccc(C)c(C(F)(F)F)c2)cc1C#Cc1nn(C2CCC(O)CC2)c2ncnc(N)c12 (stereo not drawn),"Fibroblast growth factor receptor 2 (FGFR2, Homo sapiens, UniProt P21802)","enzyme activity, inhibitor, radiometric",,40 nM
COC(=O)Cc1ccc2c(c1)NC(=O)c1cc(C)c(-c3ccc([N+](=O)[O-])c(OC)c3)cc1N2,CHEK1,"enzyme activity, inhibitor",,49.4 nM
COCCNC(=O)Nc1ccc2nc(-c3cccs3)c(-c3cccs3)nc2c1,"Acetyl-coenzyme A synthetase, cytoplasmic (ACSS2, Homo sapiens, UniProt Q9NR19)","enzyme activity, inhibitor, absorbance",,~600 nM
COc1cc(-c2ccc(-c3[nH]nc4c3Cc3cc(CNC5CCC(O)CC5)ccc3-4)cc2)ccc1O (stereo not drawn),CHEK1,"enzyme activity, inhibitor",,59.4 nM
N=C(NCCCO)NCCCSC[C@H]1O[C@@H](n2cnc3c(NCCCc4ccccc4)ncnc32)[C@H](O)[C@@H]1O,PRMT1,"enzyme activity, inhibitor, fluorescence",,4900 nM
O=C(O)c1ccc(-c2[nH]nc3c2Cc2cc(CNC4CCC(O)CC4)ccc2-3)o1 (stereo not drawn),CHEK1,"enzyme activity, inhibitor",,1560 nM
COc1cccc(CN(C(=O)CC(C)(C)C)[C@H]2C[C@@H](C(=O)N3CCNCC3)N(Cc3ccc4c(c3)OCO4)C2)c1,"Protein smoothened (SMO, Homo sapiens, UniProt Q99835)","reporter gene, inhibitor, luciferase",,1500 nM
CCN(CC)C(=S)SSC(=S)N(CC)CC,PTPN22,"enzyme activity, inhibitor, fluorescence",pH 6.5,47000 nM
O=C(O)C1=CCCN(CCON=C(c2ccccc2)c2ccccc2)C1,"Sodium- and chloride-dependent GABA transporter 1 (Slc6a1, Rattus norvegicus, UniProt P23978)","ligand displacement, radioligand",,390 nM
CC(=O)SCCNC(=O)CCNC(=O)[C@H](O)C(C)(C)COP(=O)(O)OP(=O)(O)OC[C@H]1O[C@@H](n2cnc3c(N)ncnc32)[C@H](O)[C@@H]1OP(=O)(O)O,"Pantothenate kinase 3 (PANK3, Homo sapiens, UniProt Q9H999)","enzyme activity, inhibitor",,170 nM
COc1cc(-c2ccc3c(c2)Nc2ccc(NC(N)=O)cc2NC3=O)ccc1[N+](=O)[O-],CHEK1,"enzyme activity, inhibitor",,6.41 nM
O=C(O)C(=O)CC(=O)c1cccc(N(Cc2ccccc2)Cc2ccccc2)c1,PTPN22,"enzyme activity, inhibitor, absorbance",pH 7,73000 nM
Clc1ccc(C(c2ccccc2)c2nnnn2CCCN2CCC(Cc3ccccc3)CC2)cc1 (stereo not drawn),SLC6A3,"transporter uptake, inhibitor",,226 nM
COc1cc(O)c(C(CC(=O)N2CCCC2)c2ccc3c(c2)OCO3)c(OC)c1 (stereo not drawn),"Nuclear receptor ROR-gamma (Mus musculus, UniProt P51450)",reporter gene,,> 50000 nM
Clc1ccc(C(c2ccccc2)c2nnnn2CCCN2CCC(CCCc3ccccc3)CC2)cc1 (stereo not drawn),SLC6A3,"transporter uptake, inhibitor",,843 nM
COc1cc(-c2ccc3c(c2)Nc2ccc(CC(=O)N4CCCC(O)C4)cc2NC3=O)ccc1Cl (stereo not drawn),CHEK1,"enzyme activity, inhibitor",,14.8 nM
Fc1ccc(C(c2ccc(F)cc2)c2nnnn2CCCCN2CCN(Cc3ccccc3)CC2)cc1,SLC6A3,"transporter uptake, inhibitor",,144 nM
CCCC[C@H](NC(=O)C1CN(C)C1)c1ncc(-c2cc3ccccc3nc2OC)[nH]1,HDAC5,"enzyme activity, inhibitor",,> 30000 nM
Clc1ccc(C(c2ccccc2)c2nnnn2CCCCN2CCN(CC=Cc3ccccc3)CC2)cc1 (stereo not drawn),SLC6A3,"transporter uptake, inhibitor",,412 nM
Cc1cccc(-c2ccnc3c(C(=O)O)cnn23)c1,TLR8,reporter gene,,> 20000 nM
COc1ccc(S(=O)(=O)ON=C2C=C(C)C(=O)C(C)=C2)cc1,"Histone acetyltransferase KAT2A (KAT2A, Homo sapiens, UniProt Q92830)","enzyme activity, inhibitor, radiometric",,33900 nM
COC(=O)Cc1ccc2c(c1)NC(=O)c1ccc(-c3cc(OC)ncc3C)cc1N2,CHEK1,"enzyme activity, inhibitor",,7.79 nM
COc1ccc(-c2nsc(NC(=O)[C@@H]3C[C@H]3C)c2C)cc1,"Metabotropic glutamate receptor 5 (GRM5, Homo sapiens, UniProt P41594)","calcium signal, antagonist",,118 nM
